Key:
[1] = biological target: T1, Prostaglandin E2 receptor EP4 subtype (Homo sapiens, UniProt P35408); experiment: Antagonist activity at human EP4 receptor expressed in HEK293 cells assessed as inhibition of PGE2-induced cAMP level by HTS assay; format: functional, cell-based; conditions: for Kb: read-out: pA2 (converted)
[2] = biological target: Prostaglandin E receptor 4 (Canis lupus familiaris, UniProt Q9TU16); experiment: Antagonist activity at dog recombinant EP4 receptor
Thromboxane A2 receptor = biological target: T2, Thromboxane A2 receptor (Homo sapiens, UniProt P21731); experiment: Antagonist activity at human platelet TP receptor
T2 sequence (P21731 whole entry): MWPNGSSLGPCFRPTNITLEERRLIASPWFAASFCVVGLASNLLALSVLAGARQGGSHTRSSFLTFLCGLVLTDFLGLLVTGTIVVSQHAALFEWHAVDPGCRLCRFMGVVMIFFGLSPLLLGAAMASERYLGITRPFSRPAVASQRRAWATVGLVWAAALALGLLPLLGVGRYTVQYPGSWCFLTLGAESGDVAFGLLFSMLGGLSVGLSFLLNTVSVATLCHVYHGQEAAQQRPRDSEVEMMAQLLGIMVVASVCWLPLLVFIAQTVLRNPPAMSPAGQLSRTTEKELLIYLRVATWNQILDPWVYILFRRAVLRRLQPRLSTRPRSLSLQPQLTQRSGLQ

Prostacyclin receptor = Prostacyclin receptor (Homo sapiens, UniProt P43119); experiment: Antagonist activity at human IP receptor
Chain of Prostacyclin receptor (P43119 whole entry): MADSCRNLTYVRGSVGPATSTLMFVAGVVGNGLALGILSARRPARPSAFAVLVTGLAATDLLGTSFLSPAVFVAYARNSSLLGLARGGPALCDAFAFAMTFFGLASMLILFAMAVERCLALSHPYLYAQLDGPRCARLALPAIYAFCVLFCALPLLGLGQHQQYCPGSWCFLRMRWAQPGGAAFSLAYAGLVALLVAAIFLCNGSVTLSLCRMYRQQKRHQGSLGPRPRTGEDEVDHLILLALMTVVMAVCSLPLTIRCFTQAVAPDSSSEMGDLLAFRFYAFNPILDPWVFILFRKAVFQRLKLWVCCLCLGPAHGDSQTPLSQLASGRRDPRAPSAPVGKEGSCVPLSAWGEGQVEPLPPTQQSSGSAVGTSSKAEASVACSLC

[3] = biological target: T3, Prostaglandin E2 receptor EP4 subtype (Rattus norvegicus, UniProt P43114); experiment: Antagonist activity at rat recombinant EP4 receptor assessed as inhibition of PGE2-induced cAMP level by cell based assay; format: functional; conditions: read-out: pA2 (converted)
T3 sequence (P43114 whole entry): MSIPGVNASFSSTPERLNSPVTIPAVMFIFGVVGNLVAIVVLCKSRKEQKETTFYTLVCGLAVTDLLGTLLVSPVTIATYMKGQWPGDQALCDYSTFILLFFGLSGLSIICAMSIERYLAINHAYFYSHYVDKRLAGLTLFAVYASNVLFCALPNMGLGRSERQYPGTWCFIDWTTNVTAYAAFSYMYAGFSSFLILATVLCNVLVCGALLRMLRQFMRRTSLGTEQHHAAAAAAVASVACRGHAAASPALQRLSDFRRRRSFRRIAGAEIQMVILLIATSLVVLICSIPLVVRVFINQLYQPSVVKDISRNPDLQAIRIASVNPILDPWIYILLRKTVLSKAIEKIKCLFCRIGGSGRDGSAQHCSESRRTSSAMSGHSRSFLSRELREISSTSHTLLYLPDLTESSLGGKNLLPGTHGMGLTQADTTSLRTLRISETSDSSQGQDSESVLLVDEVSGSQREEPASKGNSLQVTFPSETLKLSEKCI
In short: (§1)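 Functional antagonism was measured as inhibition of PGE2-induced cAMP in cells transfected with rodent EP4 (mouse or rat). The value is expressed as pA2.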

Rattus norvegicus [4] = experiment: Analgesic activity in po dosed rat assessed as inhibition of carrageenan-induced mechanical hyperalgesia measured at 1 hr post dose; format: functional; conditions: read-out: MED
In short: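 Rats dosed orally. Mechanical hyperalgesia was induced with carrageenan and assessed 1 h post dose. The value is the minimum effective dose (MED, mg/kg PO).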

[5] = biological target: T3, Prostaglandin E2 receptor EP4 subtype; experiment: Antagonist activity at rat recombinant EP4 receptor
[6] = biological target: T1, Prostaglandin E2 receptor EP4 subtype; experiment: Displacement of [3H]PGE from human EP4 receptor expressed in HEK293 cell membranes
In short: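 Membrane binding assay using [3H]PGE2 with membranes from HEK-293 cells expressing human EP4. The value is expressed as Ki.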

[7] = biological target: T4, Prostaglandin E2 receptor EP1 subtype (Homo sapiens, UniProt P34995); experiment: Antagonist activity at human EP1 receptor
T4 sequence (P34995 whole entry): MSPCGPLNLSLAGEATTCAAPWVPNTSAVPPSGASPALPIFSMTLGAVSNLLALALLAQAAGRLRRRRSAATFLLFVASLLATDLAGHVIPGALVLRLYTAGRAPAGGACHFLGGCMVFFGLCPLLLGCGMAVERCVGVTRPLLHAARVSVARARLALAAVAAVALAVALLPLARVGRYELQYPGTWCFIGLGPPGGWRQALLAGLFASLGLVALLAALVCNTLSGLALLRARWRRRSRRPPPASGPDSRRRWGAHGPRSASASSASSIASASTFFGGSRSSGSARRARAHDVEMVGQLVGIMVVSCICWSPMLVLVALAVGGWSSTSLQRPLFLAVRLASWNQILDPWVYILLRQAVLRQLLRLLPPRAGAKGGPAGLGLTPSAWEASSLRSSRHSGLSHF

Rattus norvegicus [8] = experiment: Analgesic activity in po dosed rat model of chronic inflammatory pain assessed as inhibition of CFA-induced weight bearing deficit; format: functional; conditions: read-out: MED
In short: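 Chronic inflammatory pain was modelled in rats with CFA and read out as weight bearing deficit after oral dosing. The value is the minimum effective dose (MED, mg/kg PO).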

[9] = biological target: Prostaglandin F2-alpha receptor (Homo sapiens, UniProt P43088); experiment: Antagonist activity at human FP receptor
Chain of Prostaglandin F2-alpha receptor (P43088 whole entry): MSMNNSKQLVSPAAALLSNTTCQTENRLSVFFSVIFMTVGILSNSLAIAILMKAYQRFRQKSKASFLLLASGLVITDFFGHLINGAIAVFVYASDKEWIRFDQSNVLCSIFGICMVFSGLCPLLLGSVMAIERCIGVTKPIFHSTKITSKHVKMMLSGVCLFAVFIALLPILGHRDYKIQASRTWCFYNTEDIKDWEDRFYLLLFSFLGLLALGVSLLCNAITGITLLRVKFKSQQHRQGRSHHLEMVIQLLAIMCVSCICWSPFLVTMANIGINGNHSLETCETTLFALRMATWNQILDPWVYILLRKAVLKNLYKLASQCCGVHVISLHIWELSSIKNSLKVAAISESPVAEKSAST

[10] = Antagonist activity at human DP receptor
[11] = biological target: Prostaglandin E2 receptor EP4 subtype (Mus musculus, UniProt P32240); experiment: Antagonist activity at mouse recombinant EP4 receptor assessed as inhibition of PGE2-induced cAMP level by cell based assay; format: functional; conditions: read-out: pA2 (converted); in short: as §1
Chain of Prostaglandin E2 receptor EP4 subtype (Mus musculus, UniProt P32240) (P32240 whole entry): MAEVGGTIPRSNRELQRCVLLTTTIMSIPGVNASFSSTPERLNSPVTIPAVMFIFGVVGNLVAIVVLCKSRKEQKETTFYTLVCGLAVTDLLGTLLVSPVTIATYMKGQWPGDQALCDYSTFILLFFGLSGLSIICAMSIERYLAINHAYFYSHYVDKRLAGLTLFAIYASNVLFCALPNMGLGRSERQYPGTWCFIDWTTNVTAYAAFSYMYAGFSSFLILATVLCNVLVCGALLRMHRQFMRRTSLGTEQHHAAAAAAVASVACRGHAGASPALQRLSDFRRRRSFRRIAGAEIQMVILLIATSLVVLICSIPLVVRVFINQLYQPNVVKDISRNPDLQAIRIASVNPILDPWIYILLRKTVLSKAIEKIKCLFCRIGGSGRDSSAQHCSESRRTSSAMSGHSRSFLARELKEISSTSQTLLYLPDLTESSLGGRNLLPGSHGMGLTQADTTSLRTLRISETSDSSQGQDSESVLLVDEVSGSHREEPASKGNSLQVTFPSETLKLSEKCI

[12] = biological target: T5, Prostaglandin E2 receptor EP3 subtype (Homo sapiens, UniProt P43115); experiment: Antagonist activity at human EP3 receptor
T5 sequence (P43115 whole entry): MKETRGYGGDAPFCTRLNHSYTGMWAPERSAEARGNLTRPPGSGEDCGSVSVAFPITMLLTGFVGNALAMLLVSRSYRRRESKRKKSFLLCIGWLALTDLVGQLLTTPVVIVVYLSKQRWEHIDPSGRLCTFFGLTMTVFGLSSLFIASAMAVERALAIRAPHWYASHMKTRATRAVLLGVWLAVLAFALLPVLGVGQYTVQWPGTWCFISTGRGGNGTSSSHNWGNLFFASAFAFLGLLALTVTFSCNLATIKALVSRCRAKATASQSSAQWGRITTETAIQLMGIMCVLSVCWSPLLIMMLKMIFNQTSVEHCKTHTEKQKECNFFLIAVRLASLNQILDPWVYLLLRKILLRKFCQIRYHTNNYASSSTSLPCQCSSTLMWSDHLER

[13] = biological target: Prostaglandin E2 receptor EP2 subtype (Homo sapiens, UniProt P43116); experiment: Antagonist activity at human EP2 receptor
Chain of Prostaglandin E2 receptor EP2 subtype (P43116 whole entry): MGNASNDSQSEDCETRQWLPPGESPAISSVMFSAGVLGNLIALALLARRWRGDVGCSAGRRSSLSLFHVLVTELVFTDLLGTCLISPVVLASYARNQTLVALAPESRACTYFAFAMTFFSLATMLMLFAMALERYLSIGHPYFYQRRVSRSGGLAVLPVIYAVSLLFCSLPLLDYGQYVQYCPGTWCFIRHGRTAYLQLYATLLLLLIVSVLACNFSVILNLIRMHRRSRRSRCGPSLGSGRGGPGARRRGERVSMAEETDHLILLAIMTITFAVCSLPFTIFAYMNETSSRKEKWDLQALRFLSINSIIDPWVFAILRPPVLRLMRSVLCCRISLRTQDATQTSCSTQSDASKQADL

[14] = Half life in human liver microsomes; format: ADME, microsome
[15] = Apparent permeability from apical to basolateral side in human Caco2 cells; format: ADME, cell-based; conditions: Caco-2
In short: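 Caco-2 monolayer permeability (Papp, apical to basolateral) was measured under constant pH, with the apical side at pH 6.5 and the basolateral side at pH 7.4.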

T1 sequence (P35408 whole entry): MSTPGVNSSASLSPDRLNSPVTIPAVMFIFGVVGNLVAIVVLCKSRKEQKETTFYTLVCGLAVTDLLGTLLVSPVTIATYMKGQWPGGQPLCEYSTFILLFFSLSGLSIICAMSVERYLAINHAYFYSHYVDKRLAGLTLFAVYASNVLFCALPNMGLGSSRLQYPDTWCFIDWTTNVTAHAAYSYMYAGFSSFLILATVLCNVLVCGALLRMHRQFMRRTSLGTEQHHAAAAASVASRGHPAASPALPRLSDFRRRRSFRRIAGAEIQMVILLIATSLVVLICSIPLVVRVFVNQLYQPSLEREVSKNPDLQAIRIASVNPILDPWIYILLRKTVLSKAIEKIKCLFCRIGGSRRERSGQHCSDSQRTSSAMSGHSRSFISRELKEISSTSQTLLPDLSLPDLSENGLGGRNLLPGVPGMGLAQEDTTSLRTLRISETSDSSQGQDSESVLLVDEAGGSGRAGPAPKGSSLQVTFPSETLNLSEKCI
Chain of Prostaglandin E receptor 4 (Q9TU16 whole entry): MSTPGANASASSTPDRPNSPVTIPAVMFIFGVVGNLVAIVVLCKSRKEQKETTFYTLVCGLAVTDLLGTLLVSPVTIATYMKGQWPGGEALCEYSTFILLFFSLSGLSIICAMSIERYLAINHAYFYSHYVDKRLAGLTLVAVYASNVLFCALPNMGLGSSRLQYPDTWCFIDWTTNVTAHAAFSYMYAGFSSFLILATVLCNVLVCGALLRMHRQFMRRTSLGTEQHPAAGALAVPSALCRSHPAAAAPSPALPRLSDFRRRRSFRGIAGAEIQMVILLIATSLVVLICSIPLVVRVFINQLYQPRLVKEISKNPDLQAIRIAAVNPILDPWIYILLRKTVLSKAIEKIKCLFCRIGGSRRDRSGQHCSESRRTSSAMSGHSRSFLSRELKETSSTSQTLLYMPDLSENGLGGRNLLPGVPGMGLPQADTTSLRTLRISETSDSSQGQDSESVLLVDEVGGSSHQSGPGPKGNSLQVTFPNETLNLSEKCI

Compound | IC50 [1] [nM] | IC50 [6] [nM] | Papp A→B [15] [×10⁻⁶ cm/s] | also measured
CCc1nc2c(C)nc(C)cc2n1-c1ccc(CCNC(=O)NS(=O)(=O)c2ccc(C)cc2)cc1 [GRAPIPRANT] |  |  |  | Ki [2]: 24 nM; Ki (Thromboxane A2 receptor): > 5 µM; Ki (Prostacyclin receptor): > 5 µM; Kb [3]: 6.46 nM; minimal effective dose (Rattus norvegicus [4]): 30 mg/kg; Ki [5]: 20 nM; Ki [6]: 13 nM; Ki [7]: > 5 µM; minimal effective dose (Rattus norvegicus [8]): 20 mg/kg; Ki [9]: > 5 µM; Ki [10]: 2930 nM; Kb [11]: 7.76 nM; Ki [12]: > 5 µM; Ki [13]: > 5 µM; Kb [1]: 4.79 nM
CSc1cccc(Oc2ncc(Cl)cc2C(=O)N[C@@H](C)c2ccc(C(=O)O)cc2)c1 | 400 |  |  | 
COc1cccc(Oc2ncc(Cl)cc2C(=O)N[C@@H](C)c2ccc(C(=O)O)cc2)c1 | 340 |  |  | 
C[C@H](NC(=O)c1cc(Cl)cnc1Oc1cncc(F)c1)c1ccc(C(=O)O)cc1 | 175 |  |  | 
C[C@@H](NC(=O)c1cc(Cl)cnc1Oc1ccc(F)cc1)c1ccc(C(=O)O)cc1 | 1210 |  | 25.3 | 
O=C(O)c1ccc(CNC(=O)c2cc(F)ccc2Oc2ccc(F)cc2)cc1 | 317 | 124 | 36.3 | IC50 [7]: > 20 µM; IC50 [12]: > 20 µM; IC50 [13]: 236 nM
CC(C)(NC(=O)c1cc(F)cnc1Oc1ccc(F)cc1)c1ccc(C(=O)O)cc1 |  | 545 | 36.3 | 

The next lines start with results.

IC50 [1] [nM] | IC50 [6] [nM] | Papp A→B [15] [×10⁻⁶ cm/s] | Compound | also measured
< 50 |  |  | C[C@H](NC(=O)c1cc(Cl)cnc1Oc1ccc(F)c(F)c1)c1ccc(C(=O)O)cc1 | 
61.4 |  |  | C[C@H](NC(=O)c1cc(Cl)cnc1Oc1ccccc1F)c1ccc(C(=O)O)cc1 | 
94.3 |  |  | C[C@H](NC(=O)c1cc(Cl)cnc1Oc1ccc(Cl)cc1)c1ccc(C(=O)O)cc1 | 
60.4 |  |  | C[C@H](NC(=O)c1cc(Cl)cnc1Oc1cccc(C(F)(F)F)c1)c1ccc(C(=O)O)cc1 | 
38.2 | 6.59 | 32.4 | C[C@H](NC(=O)c1cc(Cl)ccc1Oc1ccc(F)cc1)c1ccc(C(=O)O)cc1 | minimal effective dose (Rattus norvegicus [4]): 10 mg/kg; half-life [14]: > 120 min; IC50 [7]: > 20 µM; IC50 [12]: > 20 µM; IC50 [13]: 709 nM; Kb [1]: 1.78 nM
143 | 28.7 | 30.2 | C[C@H](NC(=O)c1cc(F)cnc1Oc1ccc(F)cc1)c1ccc(C(=O)O)cc1 | 
137 |  |  | C[C@H](NC(=O)c1cc(Cl)cnc1Oc1cncc(Cl)c1)c1ccc(C(=O)O)cc1 | 
101 | 21.6 | 51.4 | O=C(O)c1ccc(CNC(=O)c2cc(Cl)ccc2Oc2ccc(F)cc2)cc1 | 
93.5 |  |  | C[C@H](NC(=O)c1cc(Cl)cnc1Oc1ccccc1Cl)c1ccc(C(=O)O)cc1 | 

— ChEMBL document CHEMBL3994644, “Discovery of AAT-008, a novel, potent, and selective prostaglandin EP4 receptor antagonist” (Bioorg Med Chem Lett, 2017)
